Reference: ChEMBL document CHEMBL3120161, “Antimycobacterial activity of nitrogen heterocycles derivatives: bipyridine derivatives. Part III” (Eur J Med Chem, 2014)
Converted amounts (≈) assume the structure as drawn. The source made the active and inactive calls. No cut-off for these calls is given here.

Legend:
[1] = test system: Mycobacterium tuberculosis; experiment: Antimycobacterial activity against Mycobacterium tuberculosis H37Rv ATCC 27294 at 0.31 ug/ml after 7 days by microplate Alamar blue assay relative to control; format: functional; conditions: H37Rv ATCC 27294, 168 h
How it was run: (§1)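 Cycle 1 HTS MABA: M. tuberculosis H37Rv ATCC 27294 in 7H12 broth, 384-well, final 1% DMSO. Ten twofold dilutions, typically 100 to 0.195 µg/mL. Amikacin controls at 0.17 and 3.20 µM; the high level serves as background for percent inhibition. 7 days at 37 °C, ~95% humidity. Fluorescence read at 535 nm excitation / 590 nm emission.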

[2] = test system: Mycobacterium tuberculosis; experiment: Antimycobacterial activity against Mycobacterium tuberculosis H37Rv ATCC 27294 after 7 days by microplate Alamar blue assay; format: functional, organism-based; conditions: H37Rv ATCC 27294, 168 h; how it was run: as §1
[3] = test system: Mycobacterium tuberculosis; experiment: Antimycobacterial activity against Mycobacterium tuberculosis H37Rv SRI 1345 infected in mouse J774A1 cells assessed as reduction in bacterial growth at 7.5 ug/ml after 7 days relative to control; format: functional, J774.A1
How it was run: (§2)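 Murine J774 macrophages in RPMI 1640 with L-glutamine and FBS, seeded at 2.0 × 10^5 per well in 10% FBS, then switched to 1% FBS. Infected 4 h with H37Rv at MOI 5; unphagocytosed bacteria washed off. Compound added at three concentrations (0.75, 7.5, 75 µg/mL) for 7 days. At 0 and 7 days cells lysed with SDS, DNase-treated and plated on 7H10 for CFU; log reduction reported.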

[4] = test system: Mycobacterium tuberculosis; experiment: Antimycobacterial activity against Mycobacterium tuberculosis H37Rv ATCC 27294 after 7 days by broth microdilution assay; format: functional; conditions: H37Rv ATCC 27294, 168 h; how it was run: as §1
[5] = test system: Mycobacterium tuberculosis; experiment: Antimycobacterial activity against Mycobacterium tuberculosis H37Rv SRI 1345 after 7 days by broth microdilution assay; format: functional; conditions: H37Rv SRI 1345, 168 h
[6] = test system: Mycobacterium tuberculosis; experiment: Antimycobacterial activity against Mycobacterium tuberculosis H37Rv ATCC 27294 at 6.25 ug/ml after 7 days by microplate Alamar blue assay relative to control; format: functional; conditions: H37Rv ATCC 27294, 168 h; how it was run: as §1
[7] = test system: Mycobacterium tuberculosis; experiment: Antimycobacterial activity against Mycobacterium tuberculosis H37Rv SRI 1345 incubated for 7 days under anaerobic condition measured after 7 days of recovery under gaseous condition by low oxygen recovery assay; format: functional
[8] = test system: Mycobacterium tuberculosis; experiment: Antimycobacterial activity against Mycobacterium tuberculosis H37Rv ATCC 27294 at 3.13 ug/ml after 7 days by microplate Alamar blue assay relative to control; format: functional; conditions: H37Rv ATCC 27294, 168 h; how it was run: as §1
[9] = test system: Mycobacterium tuberculosis; experiment: Antimycobacterial activity against Mycobacterium tuberculosis H37Rv ATCC 27294 at 12.5 to 100 ug/ml after 7 days by microplate Alamar blue assay relative to control; format: functional; how it was run: as §1
[10] = Cytotoxicity against mouse J774A1 cells assessed as cell viability at 7.5 ug/ml after 7 days by MTT assay relative to control; format: cell-based, J774.A1; conditions: read-out: Activity
How it was run: (§3)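 Uninfected murine J774 macrophages grown in RPMI 1640 with L-glutamine and FBS at 37 °C, 5% CO2. Cells seeded at 2.0 × 10^5 per well in 10% FBS, then switched to 1% FBS overnight. Run in parallel with the 7-day infection assay. […] Read out by MTT as percent viability.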

[11] = test system: Mycobacterium tuberculosis; experiment: Antimycobacterial activity against Mycobacterium tuberculosis H37Rv SRI 1345 infected in mouse J774A1 cells assessed as reduction in bacterial growth at 75 ug/ml after 7 days relative to control; format: functional, J774.A1; how it was run: as §2
[12] = Cytotoxicity against mouse J774A1 cells assessed as cell viability at 0.75 ug/ml after 7 days by MTT assay relative to control; format: cell-based, J774.A1; conditions: read-out: Activity; how it was run: as §3
[13] = test system: Mycobacterium tuberculosis; experiment: Antimycobacterial activity against Mycobacterium tuberculosis H37Rv ATCC 27294 at 0.79 ug/ml after 7 days by microplate Alamar blue assay relative to control; format: functional; conditions: H37Rv ATCC 27294, 168 h; how it was run: as §1
[14] = test system: Mycobacterium tuberculosis; experiment: Antimycobacterial activity against Mycobacterium tuberculosis H37Rv SRI 1345 at MIC after 7 days by broth microdilution assay relative to control; format: functional
[15] = test system: Mycobacterium tuberculosis; experiment: […] activity against Mycobacterium tuberculosis H37Rv SRI 1345 after 16 to 21 days; format: functional
How it was run: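 MBC, done after MIC testing in H37Rv SRI 1345: diluted aliquots from wells without macroscopic growth are plated on Middlebrook 7H10 agar and incubated 16–21 days at 37 °C. CFUs are counted. MBC is the lowest concentration giving 99.9% kill; rejection value is ≥40 colonies.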

[16] = test system: Mycobacterium tuberculosis; experiment: Antimycobacterial activity against Mycobacterium tuberculosis H37Rv SRI 1345 infected in mouse J774A1 cells assessed as reduction in bacterial growth at 0.75 ug/ml after 7 days relative to control; format: functional, J774.A1; how it was run: as §2
[17] = Cytotoxicity against mouse J774A1 cells assessed as cell viability at 75 ug/ml after 7 days by MTT assay relative to control; format: cell-based, J774.A1; conditions: read-out: Activity; how it was run: as §3
[18] = test system: Mycobacterium tuberculosis; experiment: Antimycobacterial activity against Mycobacterium tuberculosis H37Rv ATCC 27294 at 12.5 ug/ml after 7 days by microplate Alamar blue assay relative to control; format: functional; conditions: H37Rv ATCC 27294, 168 h; how it was run: as §1
[19] = test system: Mycobacterium tuberculosis; experiment: Antimycobacterial activity against Mycobacterium tuberculosis H37Rv ATCC 27294 at 50 ug/ml after 7 days by microplate Alamar blue assay relative to control; format: functional; conditions: H37Rv ATCC 27294, 168 h; how it was run: as §1
[20] = test system: Mycobacterium tuberculosis; experiment: Antimycobacterial activity against Mycobacterium tuberculosis H37Rv ATCC 27294 at 100 ug/ml after 7 days by microplate Alamar blue assay relative to control; format: functional; conditions: H37Rv ATCC 27294, 168 h; how it was run: as §1
[21] = test system: Mycobacterium tuberculosis; experiment: Antimycobacterial activity against Mycobacterium tuberculosis H37Rv ATCC 27294 at 25 ug/ml after 7 days by microplate Alamar blue assay relative to control; format: functional; conditions: H37Rv ATCC 27294, 168 h; how it was run: as §1
[22] = test system: Mycobacterium tuberculosis; experiment: Antimycobacterial activity against Mycobacterium tuberculosis H37Rv ATCC 27294 at 1.56 ug/ml after 7 days by microplate Alamar blue assay relative to control; format: functional; conditions: H37Rv ATCC 27294, 168 h; how it was run: as §1
[23] = test system: Mycobacterium tuberculosis; experiment: Antimycobacterial activity against Mycobacterium tuberculosis H37Rv ATCC 27294 at 6.5 ug/ml after 7 days by microplate Alamar blue assay relative to control; format: functional; conditions: H37Rv ATCC 27294, 168 h; how it was run: as §1

Row | Compound | IC50 [2] [µg/mL] | IC90 [2] [µg/mL] | MIC90 [4] [µM] | inhibition at 3.13 µg/mL [8] [%] | inhibition at 0.79 µg/mL [13] [%] | inhibition at 12.5 µg/mL [18] [%] | inhibition at 50 µg/mL [19] [%] | inhibition at 100 µg/mL [20] [%] | inhibition at 1.56 µg/mL [22] [%] | further results
1 | CCOC(=O)c1cc(C(=O)c2ccccc2)n2ccc(-c3cc[n+](CC(=O)c4ccc(OC)cc4)cc3)cc12.[Br-] | 3.88 | 13.1 | 12.5 | 38.6 | 9.9 | – | – | – | – | MIC90 [1]: 12.5 µM; fold change (FC) [3]: 2.65; MIC [5]: 2.34 µg/mL; inhibition at 6.25 µg/mL [6]: 65.1%; INH [7]: 1.17 µg/mL; inhibition (INH) [9]: 98.5%; viability at 168 h, 7.5 ug/ml [10]: 71%; fold change (FC) [11]: 3.11; viability at 168 h, 0.75 ug/ml [12]: 86%; inhibition (INH) [14]: 51%; Activity [15]: inactive; fold change (FC) [16]: 1.19; viability at 168 h, 75 ug/ml [17]: < 10%
2 | CCOC(=O)c1cc(C#N)n2ccc(-c3ccncc3)cc12 | 33.4 (≈ 114 µM) | 59.5 (≈ 204 µM) | > 100 | – | 8.6 | 15.3 | 84.9 | 97.2 | – | inhibition at 25 µg/mL [21]: 21.5%
3 | CCOC(=O)c1cc(C(=O)c2ccccc2)n2ccc(-c3ccncc3)cc12 | > 100 | > 100 | > 100 | 3.9 | – | – | – | -8.6 | 3 | inhibition at 6.5 µg/mL [23]: 0.2%
4 | CCOC(=O)c1cc(C(=O)c2ccccc2)n2ccc(-c3ccn4c(C(=O)c5ccc(OC)cc5)cc(C(=O)OC)c4c3)cc12 | > 100 | > 100 | > 100 | – | – | 0.8 | 5.3 | -4.5 | -2 | –
5 | CCOC(=O)c1cc(C(N)=O)n2ccc(-c3ccncc3)cc12 | > 100 | > 100 | > 100 | – | – | 4 | 2 | -17 | 2.8 | –
